# In the library only some 3.7% were active in any assay of this set; here they are far more common.
# GPR7 antag = GPR7 receptor antagonists, primary screen, cell-based, fluorescence, single concentration; hit rate 1.1% among 290,000; GPR7-expressing cells, fluorescence antagonist assay; inhibition, % at 4.4 µM; Neuropeptides B/W receptor type 1 (Homo sapiens), P48145; in the data active means inhibition above about 16%, passing the limit was not always enough;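 further: cells stimulated with the agonist NPW; 0% = agonist with vehicle and 100% = vehicle without agonist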
# Target sequence (P48145 whole entry, looked up): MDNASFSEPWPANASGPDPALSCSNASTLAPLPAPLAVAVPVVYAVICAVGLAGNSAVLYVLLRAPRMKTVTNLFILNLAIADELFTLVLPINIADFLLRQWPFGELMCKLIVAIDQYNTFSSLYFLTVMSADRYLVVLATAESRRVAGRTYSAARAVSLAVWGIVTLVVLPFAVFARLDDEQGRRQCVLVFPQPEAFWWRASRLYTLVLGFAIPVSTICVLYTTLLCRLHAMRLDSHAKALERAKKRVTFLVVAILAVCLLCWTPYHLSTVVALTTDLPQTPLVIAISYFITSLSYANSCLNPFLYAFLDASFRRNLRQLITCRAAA
# CHO parental Ca = ATP-evoked calcium signal inhibitors, parental CHO, primary screen, counter-screen for OX1R antagonist project, cell-based, fluorescence, Fluo-8 calcium dye; hit rate 0.63% among 330,000; inhibition, % at 5.6 µM; parental CHO-K1, ATP-induced calcium, Fluo-8 fluorescence; AID 463079, 2010;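 active means inhibition above that plate's mean sample inhibition plus 3 SD, cut at about 26% in these data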;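 further: 0% = ATP-challenged DMSO wells and 100% = DMSO wells without ATP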
#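 Test system: untransfected parental CHO cell line; also added: ATP stimulus; dosing: 5.6 µM, single dose; signal: calcium-sensitive Fluo-8 fluorescence; measure: percent inhibition of ATP-evoked calcium rise, normalized to controls; benchmarks: low control ATP plus DMSO, high control DMSO only; replication: one well per compound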
# OX1R antag-1 = antagonists of human orexin 1 receptor (OX1R); Orexin/Hypocretin receptor type 1 (Homo sapiens), O43613; OX1R-expressing cells, FRET antagonist read-out; inhibition, % at 6.6 µM; hit rate 1.8% among 330,000; AID 485270, 2010; in the data active means inhibition mostly above about 38%, no sharp cut-off; inactive means mostly below about 40%;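 further: 0% = agonist challenge alone and 100% = reference antagonist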
# OX1R antag-2 = OX1R (HCRTR1) antagonists, primary screen, fluorescence, CHO/OX1R cells, Fluo-8 calcium, orexin A; hit rate 0.43% among 330,000; AID 434989, 2010; Orexin/Hypocretin receptor type 1 (Homo sapiens), O43613; inhibition, % at 5 µM; Fluo-8 calcium fluorescence;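 active means inhibition above its plate's threshold, mean inhibition of all tested compounds on the plate plus 3 SD, cut at about 37% in these data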;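 further: 0% = orexin A challenge wells and 100% = SB-334867-A antagonist wells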
# PGE2 EP2 inh = human EP2 receptor antagonists, primary screen, TR-FRET cAMP, C6 glioma cells; Prostaglandin E2 receptor EP2 subtype (Homo sapiens), P43116; C6 glioma cells expressing human EP2; cells stimulated with saturating PGE2; inhibition, % at 25 µM; hit rate 0.52% among 260,000; AID 1422, 2008;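 active means percent inhibition above 40 after rounding to a whole number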;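 further: rat C6 glioma host cells with rolipram phosphodiesterase inhibitor present; the protocol text gives 20 µM as final concentration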
# EP2 modulator = EP2 receptor modulators, cAMP readout, primary screen, cell-based, HTRF cAMP, PGE2 stimulation; EP2-expressing cells, cAMP HTRF FRET, PGE2 co-stimulation; Prostaglandin E2 receptor EP2 subtype (Homo sapiens), P43116; induction, % at 25 µM; hit rate 0.83% among 260,000;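 active means compounds whose cAMP rise, as percent of the full-agonist control response, exceeds 60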;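 further: rat C6 glioma line stably carrying human EP2 under a CMV promoter; the protocol text gives 20 µM as final concentration; 100% = response of wells given 1 µM PGE2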
# GPR7 antag conf = GPR7 receptor antagonists, confirmation, cell-based, fluorescence, single concentration | shares compounds with GPR7 antag | GPR7-expressing cells, calcium fluorescence antagonist mode | inhibition, % at 4.4 µM | hit rate 52% among 2,400; in the data active means inhibition above about 24%;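 further: stimulated with the GPR7 agonist NPW; 0% = agonist plus vehicle and 100% = vehicle alone without agonist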
# MCHR1 antag = MCHR1 antagonists in cells, counter-screen for GPR7 antagonist project, cell-based, fluorescence, human; inhibition, % at 4.4 µM; MCHR1-expressing cells, fluorescence antagonist assay; shares compounds with GPR7 antag; hit rate 62% among 2,400; in the data active means inhibition above about 22%;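 further: 0% = vehicle with agonist and 100% = vehicle without agonist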
# Active calls of the source: *; · = no result shown.
SMILES,GPR7 antag,CHO parental Ca,OX1R antag-1,OX1R antag-2,PGE2 EP2 inh,EP2 modulator,GPR7 antag conf,MCHR1 antag
CC(C)C(=O)Nc1ccc(NC(=O)CCc2ccccc2)cn1,23*,-2,1,-5,13,-16,5,2
CC1CCC(C(C)C)C(OCC(O)CN2CCOCC2)C1 (stereo unspecified),-4,-12,7,-11,-6,-8,·,·
COc1ccc(-c2cc(=O)oc3cc(OCC(=O)N4CCOCC4)ccc23)cc1,-14,1,20,-6,·,·,·,·
COC(=O)C1=C(C)NC(C)=C(C(=O)OC)C1c1ccc2ccccc2n1,4,-18,12,-22,14,-9,·,·
Cc1c(C(=O)N2CCCCC2)sc(NC(=O)c2ccc(Cl)cc2Cl)c1C#N,·,·,·,·,11,-7,·,·
CCC(C)(C)n1nnnc1C(c1cc(OC)ccc1OC)N1CCN(Cc2ccncc2)CC1 (stereo unspecified),·,·,·,·,12,-36,·,·
CN1C(=O)C(/C(N)=N/NC(=O)c2ccccc2)C2CC1(C)Oc1ccccc12 (stereo unspecified),99*,-3,12,-4,5,17,9,-3
C=CCn1c(SC(C)C(=O)NCc2ccc3c(c2)OCO3)nnc1C1CCCCC1 (stereo unspecified),26*,-17,6,-23,-2,2,32*,29*
Cn1c(SCC(=O)NC2CCS(=O)(=O)C2)nc2ccccc21 (stereo unspecified),·,0,2,-8,·,·,·,·
COC(=O)[C@H](Cc1c[nH]c2ccccc12)NC(=O)Cc1c[nH]c2ccccc12,17,13,12,15,·,·,·,·
CC(C)(C)c1ccc(S(=O)(=O)N2CCSC2)cc1,-10,-11,8,13,14,22,·,·
O=C(COc1ccccc1)N/N=C/c1sc(=O)n(Cc2cccc(C(=O)O)c2)c1Cl,1,8,9,-11,6,19,·,·
O=C(NCC(O)CO)c1ccc2[nH]c3ccccc3c2c1 (stereo unspecified),26*,3,27,11,6,-102,0,15
O=C1Nc2ccccc2C1=Nc1cccc([N+](=O)[O-])c1,9,-7,21,-12,·,·,·,·
CCOC(=O)Cc1csc(NC(=O)C(C)c2ccc([N+](=O)[O-])cc2)n1 (stereo unspecified),74*,9,20,-2,9,-50,49*,54*
Cc1c(NC(=O)Nc2cccs2)cccc1[N+](=O)[O-],36*,10,13,11,10,-55,-9,36*
CCN(CC)CC(O)Cn1c(C)c(-c2ccccc2)c2cc([N+](=O)[O-])ccc21 (stereo unspecified),41*,-13,14,2,·,·,45*,48*
O=C(Nc1ccc2ccccc2c1)c1ccccc1O,30*,9,55*,9,·,·,39*,53*
COc1ccccc1NC(=O)c1ccc(CSc2nnc3c(n2)[nH]c2ccccc23)cc1,·,·,·,·,13,-6,·,·
CN1CCN(CCOC2Cc3ccccc3Sc3ccc(Cl)cc32)CC1 (stereo unspecified),23*,4,11,-14,8,-51,33*,44*
COc1ccccc1NC(=O)C(C)Nc1ccc(C)c(Cl)c1 (stereo unspecified),-9,-17,8,-17,15,-32,·,·
Cc1ccc(CNc2cc(-c3nn4c(C)nnc4s3)ccc2C)s1,3,-21,8,-17,·,34,·,·
S=C(NCc1ccccc1)Nc1ccc(Oc2ccccc2)cc1,28*,23,16,-9,·,·,15,29*
